Source: ChEMBL document CHEMBL1629431, “Synthesis and antitumor activity of some 2, 3-disubstituted quinazolin-4(3H)-ones and 4, 6- disubstituted- 1, 2, 3, 4-tetrahydroquinazolin-2H-ones” (2010)

Tests used:
Assay type in all cases: functional
OVCAR-4 = assay: Growth inhibition of human OVCAR4 cells at 10 uM after 48 hrs by coulter counter method; conditions: OVCAR-4, 48 h, read-out: GI
In short: (§1)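 Single high-dose NCI 60-cell-line panel screen across nine tumor subpanels. Test solutions (0.2 mL) were added in duplicate to wells holding 1.8 mL of culture at 6 × 10⁴ cells/mL. Controls got PBS and DMSO at identical dilutions. Incubation was 48 h at 37 °C in humidified 5% CO₂. Cells were diluted 10-fold in saline, Coulter-counted and dilution-corrected. Results were expressed as percent growth inhibition versus control.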

COLO 205 = assay: Growth inhibition of human COLO205 cells at 10 uM after 48 hrs by coulter counter method; conditions: COLO 205, 48 h, read-out: GI; in short: as §1
UACC-62 = assay: Growth inhibition of human UACC62 cells at 10 uM after 48 hrs by coulter counter method; conditions: UACC-62, 48 h, read-out: GI; in short: as §1
M14 = assay: Growth inhibition of human M14 cells at 10 uM after 48 hrs by coulter counter method; conditions: M14, 48 h, read-out: GI; in short: as §1
T47D = assay: Growth inhibition of human T47D cells at 10 uM after 48 hrs by coulter counter method; conditions: read-out: GI; in short: as §1
SK-OV-3 = assay: Growth inhibition of human SKOV3 cells at 10 uM after 48 hrs by coulter counter method; conditions: SK-OV-3, 48 h, read-out: GI; in short: as §1
SF-268 = assay: Growth inhibition of human SF268 cells at 10 uM after 48 hrs by coulter counter method; conditions: SF-268, 48 h, read-out: GI; in short: as §1
KM12 = assay: Growth inhibition of human KM12 cells at 10 uM after 48 hrs by coulter counter method; conditions: KM12, 48 h, read-out: GI; in short: as §1
SN12C = assay: Growth inhibition of human SN12C cells at 10 uM after 48 hrs by coulter counter method; conditions: read-out: GI; in short: as §1
CAKI-1 = assay: Growth inhibition of human Caki1 cells at 10 uM after 48 hrs by coulter counter method; conditions: CAKI-1, 48 h, read-out: GI; in short: as §1
A549 = assay: Growth inhibition of human A549 cells at 10 uM after 48 hrs by coulter counter method; conditions: A549, 48 h, read-out: GI; in short: as §1
SK-MEL-2 = assay: Growth inhibition of human SK-MEL-2 cells at 10 uM after 48 hrs by coulter counter method; conditions: SK-MEL-2, 48 h, read-out: GI; in short: as §1
UO-31 = assay: Growth inhibition of human UO31 cells at 10 uM after 48 hrs by coulter counter method; conditions: UO-31, 48 h, read-out: GI; in short: as §1
NCI-H522 = assay: Growth inhibition of human NCI-H522 cells at 10 uM after 48 hrs by coulter counter method; conditions: NCI-H522, 48 h, read-out: GI; in short: as §1
IGROV-1 = assay: Growth inhibition of human IGROV1 cells at 10 uM after 48 hrs by coulter counter method; conditions: IGROV-1, 48 h, read-out: GI; in short: as §1
HCT-116 = assay: Growth inhibition of human HCT116 cells at 10 uM after 48 hrs by coulter counter method; conditions: HCT-116, 48 h, read-out: GI; in short: as §1
SNB-75 = assay: Growth inhibition of human SNB75 cells at 10 uM after 48 hrs by coulter counter method; conditions: SNB-75, 48 h, read-out: GI; in short: as §1
MDA-MB-231 = assay: Growth inhibition of human MDA-MB-231 cells at 10 uM after 48 hrs by coulter counter method; conditions: MDA-MB-231, 48 h, read-out: GI; in short: as §1
K562 = assay: Growth inhibition of human K562 cells at 10 uM after 48 hrs by coulter counter method; conditions: K562, 48 h, read-out: GI; in short: as §1
MCF7 = assay: Growth inhibition of human MCF7 cells at 10 uM after 48 hrs by coulter counter method; conditions: MCF7, 48 h, read-out: GI; in short: as §1
NCI-H23 = assay: Growth inhibition of human NCI-H23 cells at 10 uM after 48 hrs by coulter counter method; conditions: NCI-H23, 48 h, read-out: GI; in short: as §1
CCRF-CEM = assay: Growth inhibition of human CCRF-CEM cells at 10 uM after 48 hrs by coulter counter method; conditions: read-out: GI; in short: as §1
SF-539 = assay: Growth inhibition of human SF539 cells at 10 uM after 48 hrs by coulter counter method; conditions: SF-539, 48 h, read-out: GI; in short: as §1
MOLT-4 = assay: Growth inhibition of human MOLT4 cells at 10 uM after 48 hrs by coulter counter method; conditions: MOLT-4, 48 h, read-out: GI; in short: as §1
U-251 = assay: Growth inhibition of human U251 cells at 10 uM after 48 hrs by coulter counter method; conditions: U-251, 48 h, read-out: GI; in short: as §1
[1] = Growth inhibition of human Hs 578T cells at 10 uM after 48 hrs by coulter counter method; conditions: read-out: GI; in short: as §1
HL-60(TB) = assay: Growth inhibition of human HL-60(TB) cells at 10 uM after 48 hrs by coulter counter method; conditions: HL-60, 48 h, read-out: GI
In short: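 Part of the NCI 60-cell-line single-high-dose panel. Cells were seeded at 6 × 10⁴ cells/mL with test solution in duplicate wells, alongside PBS/DMSO controls at identical dilutions. Plates were held 48 h at 37 °C in a humidified 5% CO₂ incubator. Cells were then diluted 10-fold in saline and counted by Coulter counter, with counts corrected for dilution. Results are percent growth of treated cells, reported as GI %.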

SR = assay: Growth inhibition of human SR cells at 10 uM after 48 hrs by coulter counter method; conditions: read-out: GI; in short: as §1
MDA-MB-468 = assay: Growth inhibition of human MDA-MB-468 cells at 10 uM after 48 hrs by coulter counter method; conditions: MDA-MB-468, 48 h, read-out: GI; in short: as §1
786-0 = assay: Growth inhibition of human 786-0 cells at 10 uM after 48 hrs by coulter counter method; conditions: 786-0, 48 h, read-out: GI; in short: as §1
NCI-H226 = assay: Growth inhibition of human NCI-H226 cells at 10 uM after 48 hrs by coulter counter method; conditions: NCI-H226, 48 h, read-out: GI; in short: as §1
SK-MEL-28 = assay: Growth inhibition of human SK-MEL-28 cells at 10 uM after 48 hrs by coulter counter method; conditions: SK-MEL-28, 48 h, read-out: GI; in short: as §1
HOP-92 = assay: Growth inhibition of human HOP92 cells at 10 uM after 48 hrs by coulter counter method; conditions: HOP-92, 48 h, read-out: GI; in short: as §1
PC-3 = assay: Growth inhibition of human PC3 cells at 10 uM after 48 hrs by coulter counter method; conditions: PC-3, 48 h, read-out: GI; in short: as §1

| Structure (SMILES) | inhibition of growth at 10 µM (OVCAR-4) [%] | inhibition of growth at 10 µM (COLO 205) [%] | inhibition of growth at 10 µM (UACC-62) [%] | inhibition of growth at 10 µM (M14) [%] | inhibition of growth at 10 µM (T47D) [%] | inhibition of growth at 10 µM (SK-OV-3) [%] | inhibition of growth at 10 µM (SF-268) [%] | inhibition of growth at 10 µM (KM12) [%] | inhibition of growth at 10 µM (SN12C) [%] | inhibition of growth at 10 µM (SK-MEL-2) [%] | inhibition of growth at 10 µM (UO-31) [%] | inhibition of growth at 10 µM (NCI-H522) [%] | inhibition of growth at 10 µM (IGROV-1) [%] | inhibition of growth at 10 µM (HCT-116) [%] | inhibition of growth at 10 µM (SNB-75) [%] | inhibition of growth at 10 µM (MDA-MB-231) [%] | inhibition of growth at 10 µM (K562) [%] | inhibition of growth at 10 µM (MCF7) [%] | inhibition of growth at 10 µM (NCI-H23) [%] | inhibition of growth at 10 µM (MOLT-4) [%] | other results |
| --- | --- | --- | --- | --- | --- | --- | --- | --- | --- | --- | --- | --- | --- | --- | --- | --- | --- | --- | --- | --- | --- |
| O=C(CSc1nc2ccccc2c(=O)n1-c1ccc(Cl)cc1)c1ccc(Cl)cc1 | 30 | 30 | 30 | 30 | 30 | 30 | 30 | 30 | 30 | 30 | 30 | 52.6 | 43.7 | 30 | 30 | 30 | 30 | 30 | 30 | 30 | inhibition of growth at 10 µM (CAKI-1): 30%; inhibition of growth at 10 µM (A549): 30%; inhibition of growth at 10 µM (CCRF-CEM): 30%; inhibition of growth at 10 µM (SF-539): 30%; inhibition of growth at 10 µM (U-251): 30%; inhibition of growth at 10 µM [1]: 30%; inhibition of growth at 10 µM (HL-60(TB)): 30%; inhibition of growth at 10 µM (SR): 30%; inhibition of growth at 10 µM (MDA-MB-468): 30%; inhibition of growth at 10 µM (786-0): 30%; inhibition of growth at 10 µM (NCI-H226): 30%; inhibition of growth at 10 µM (SK-MEL-28): 30%; inhibition of growth at 10 µM (HOP-92): 30% |
| COc1ccc(-n2c(SCC(=O)c3ccc(Cl)cc3)nc3ccccc3c2=O)cc1 | 32.1 | 53.1 | 76.7 | 30 | 30 | 31.9 | 49 | 41.8 | 32.5 | 30 | 30 | 23 | 45.7 | 54.6 | 47.4 | 33.3 |  | 34.3 | 41.1 | 30 | inhibition of growth at 10 µM (PC-3): 55.3%; inhibition of growth at 10 µM (CCRF-CEM): 30%; inhibition of growth at 10 µM (SF-539): 68.6%; inhibition of growth at 10 µM (U-251): 31.6%; inhibition of growth at 10 µM [1]: 80.6%; inhibition of growth at 10 µM (HL-60(TB)): 33.3%; inhibition of growth at 10 µM (SR): 30%; inhibition of growth at 10 µM (MDA-MB-468): 41.4%; inhibition of growth at 10 µM (786-0): 31.1%; inhibition of growth at 10 µM (NCI-H226): 75.6%; inhibition of growth at 10 µM (SK-MEL-28): 30% |
| CCn1c(SCC(=O)c2ccc(OC)cc2)nc2ccccc2c1=O | 30 | 30 | 30 | 30 | 30 | 30 | 30 | 30 | 30 | 30 | 31.6 | < 30 | 30 | 30 | 30 | 30 |  | 30 | 30 | 30 | inhibition of growth at 10 µM (PC-3): 30%; inhibition of growth at 10 µM (CAKI-1): 30%; inhibition of growth at 10 µM (A549): 30%; inhibition of growth at 10 µM (CCRF-CEM): 30%; inhibition of growth at 10 µM (SF-539): 30%; inhibition of growth at 10 µM (U-251): 30%; inhibition of growth at 10 µM [1]: 30%; inhibition of growth at 10 µM (HL-60(TB)): 30%; inhibition of growth at 10 µM (SR): 30%; inhibition of growth at 10 µM (MDA-MB-468): 30%; inhibition of growth at 10 µM (786-0): 30%; inhibition of growth at 10 µM (NCI-H226): 30%; inhibition of growth at 10 µM (SK-MEL-28): 30%; inhibition of growth at 10 µM (HOP-92): 30% |
| COc1ccc(-c2nnc(Nc3nc4ccccc4c(=O)n3-c3ccccc3)s2)cc1 | 30 | 58.9 | 30 | 30 | 30 | 30 | 30 | 30 | 30 | 30 | 30 | 30 | 30 | 30 | 30 | 30 | 30 | 30 | 30 | 30 | inhibition of growth at 10 µM (PC-3): 30%; inhibition of growth at 10 µM (CAKI-1): 30%; inhibition of growth at 10 µM (A549): 30%; inhibition of growth at 10 µM (CCRF-CEM): 30%; inhibition of growth at 10 µM (SF-539): 30%; inhibition of growth at 10 µM (U-251): 30%; inhibition of growth at 10 µM [1]: 30%; inhibition of growth at 10 µM (HL-60(TB)): 30%; inhibition of growth at 10 µM (SR): 30%; inhibition of growth at 10 µM (MDA-MB-468): 30%; inhibition of growth at 10 µM (786-0): 30%; inhibition of growth at 10 µM (NCI-H226): 30%; inhibition of growth at 10 µM (SK-MEL-28): 30%; inhibition of growth at 10 µM (HOP-92): 30% |
| CN(C)c1ccc(-c2nnc(Nc3nc4ccccc4c(=O)n3-c3ccccc3)s2)cc1 |  |  |  |  |  |  |  |  |  |  |  |  |  |  |  |  | 52 |  |  | 34.6 |  |
| O=c1nc(Nc2nc3ccccc3c(=O)n2-c2ccc(Cl)cc2)cc(O)[nH]1 |  |  |  |  |  |  |  |  |  |  |  |  |  |  |  |  | 52 |  |  | 34.6 |  |
| O=c1nc(Nc2nc3ccccc3c(=O)n2-c2ccccc2)cc(O)[nH]1 |  |  |  |  |  |  |  |  |  |  |  |  | 72.3 |  |  |  |  |  |  |  |  |
| O=C1Nc2ccc(CNc3ccccn3)cc2C(c2ccc(Cl)cc2)N1 (centres undefined) |  |  |  |  | 43.9 |  |  |  |  |  | 40.5 |  |  |  |  |  |  |  |  |  |  |
| COc1ccc(C2NC(=O)Nc3ccc(S(=O)(=O)Nc4ccccn4)cc32)cc1 (centres undefined) |  |  |  |  | 43.9 |  |  |  |  |  | 40.5 |  |  |  |  |  |  |  |  |  |  |
